RGS4 pot = RGS4 potentiators or activators, primary screen, cell-based, HEK293 M3R inducible RGS4, calcium flux; carbachol calcium flux Fluo4; stronger effect = lower value; B-score at 10 µM; hit rate 0.92% among 310,000; AID 463111, 2010;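 active = B-score of the integrated calcium signal more than 4 SD below the library mean, with starting fluorescence not abnormally high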;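 also: negative B-score means reduced calcium response which marks RGS4 activation or potentiation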
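Detection: kinetic calcium fluorescence imaging with Fluo4-AM dye, 2 µM / Material: HEK293 cells with stable M3R and inducible RGS4 / Schedule: recording 10 s baseline at 1 Hz, 100 s post-agonist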
MrgX1 antag = antagonists of human MrgX1 receptor, primary screen, HEK293 cells, Fluo-4 calcium flux; Mas-related G-protein coupled receptor member X1 (Homo sapiens), Q96LB2; BAM8-22 antagonism; stronger effect = lower value; B-score at 10 µM; hit rate 1.3% among 310,000; AID 588676, 2011;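 active = calcium-response B-score plate-corrected more than 3 library SD below zero, starting fluorescence within 5 deviations, no agonist response on first addition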;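 also: peak minus trough fluorescence over baseline after final BAM8-22 challenge near maximal dose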
Target sequence (Q96LB2 whole entry, looked up): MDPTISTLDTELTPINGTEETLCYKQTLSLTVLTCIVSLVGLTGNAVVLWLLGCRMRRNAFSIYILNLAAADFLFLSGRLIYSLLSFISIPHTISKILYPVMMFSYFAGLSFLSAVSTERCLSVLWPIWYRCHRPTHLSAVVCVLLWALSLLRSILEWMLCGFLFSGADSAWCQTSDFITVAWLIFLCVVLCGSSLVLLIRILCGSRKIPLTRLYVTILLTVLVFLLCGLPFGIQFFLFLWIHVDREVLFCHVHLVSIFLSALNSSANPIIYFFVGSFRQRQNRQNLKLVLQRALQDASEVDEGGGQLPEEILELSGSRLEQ
RGS4 block = RGS4 inhibitors, primary screen, cell-based, HEK293 M3R inducible RGS4, calcium flux; Regulator of G-protein signaling 4 (Homo sapiens), P49798; Fluo-4 calcium flux; stronger effect = higher value; triggered by carbachol at its EC20; B-score at 10 µM; hit rate 0.45% among 310,000; AID 463165, 2010;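 active = B-score, a plate-corrected calcium signal, over three deviations above library mean, with baseline fluorescence within five deviations of library mean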;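 also: RGS4 expression induced by doxycycline in cells with stable M3 receptor; B-score is computed from the integrated fluorescence ratio over baseline after carbachol; higher B-score means a larger calcium signal and so more RGS4 inhibition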
Target sequence (P49798 whole entry, looked up): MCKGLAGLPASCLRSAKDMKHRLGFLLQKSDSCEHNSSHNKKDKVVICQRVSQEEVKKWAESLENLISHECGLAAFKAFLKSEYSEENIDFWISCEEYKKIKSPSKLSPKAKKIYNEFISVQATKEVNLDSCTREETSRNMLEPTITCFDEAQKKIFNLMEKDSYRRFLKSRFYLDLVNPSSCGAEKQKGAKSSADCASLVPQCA
MrgX1 PAM = positive allosteric modulators of MrgX1, primary screen, HEK293 cells, Fluo-4 calcium flux | Mas-related G-protein coupled receptor member X1 (Homo sapiens), Q96LB2 | FDSS; stronger effect = higher value | B-score at 10 µM | hit rate 0.63% among 310,000 | AID 588675, 2011;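 active = plate-corrected calcium response at least 3 library SD above typical, normal starting fluorescence, not activating the receptor alone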;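 also: compound read alongside a low EC10 to EC30 dose of BAM8-22 agonist; peak minus trough fluorescence over baseline measured at the second addition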
MrgX1 agonist = agonists of human MrgX1 receptor, primary screen, HEK293 cells, Fluo-4 calcium flux. hit rate 0.44% among 310,000. Fluo-4 calcium fluorescence, agonist mode; stronger effect = higher value. B-score at 10 µM. Mas-related G-protein coupled receptor member X1 (Homo sapiens), Q96LB2. AID 588627, 2011;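 active = calcium response B-score plate-corrected fluorescence ratio at least 3 library SD, with starting fluorescence B-score inside 5 SD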
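Material: MrgX1-expressing HEK293 cells; input: 15,000 cells per well; doses: test compound given as first of three sequential additions; schedule: overnight plating before 1 h dye loading; technique: Fluo-4 NW calcium-flux fluorescence, kinetic read; evaluation: baseline-normalised fluorescence change ratio, B-scored; control set: plate-wise positive and negative controls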
Starred values were filed as active, the others as inactive; i = inactive; . = not tested or not shown. Compounds with a hit are over-represented: about 3.5% of the library has one in this group of screens.

SMILES | RGS4 pot | MrgX1 antag | RGS4 block | MrgX1 PAM | MrgX1 agonist
Cc1cc(N2CCCC2)ccc1C=C(C#N)C#N | i | -5.5* | i | i | i
Cc1ccccc1-n1c(-c2ccc([N+](=O)[O-])cc2)nc2ccccc2c1=O | -10* | i | i | i | i
O=C1NC(=O)N(Cc2ccccc2)C(=O)/C1=C/c1cnn(-c2ccccc2)c1 | i | -5.5* | i | i | i
Cc1ccc(-c2cc(-c3ccccc3)cc(-c3ccccc3)[n+]2-c2ccccc2)cc1 | -7.6* | i | i | i | 31*
O=C1NC(=S)N(c2ccccc2)C(=O)C1C(c1ccncc1)C1C(=O)NC(=S)N(c2ccccc2)C1=O (configuration not stated) | i | -7.6* | i | i | i
N#CC(C#N)=NNc1ccc(-n2ccc(C(F)(F)F)n2)cc1 | i | i | i | i | i
CCN(CCO)c1ccc(N=Cc2c(O)n(C)c(=S)[nH]c2=O)cc1 | i | i | i | i | 43*
O=C(C[N+]12CCC(CC1)C(C(O)(c1ccccc1)c1ccccc1)C2)c1ccc(Br)cc1 (configuration not stated) | -10* | i | i | i | i
Cc1cc(OCC(=O)O)c2c3c(c(=O)oc2c1)CCCC3 | i | i | i | i | i
CN(C)C=C1C(=O)N(C2CCCCC2)C(=O)N(C2CCCCC2)C1=O | i | i | i | i | 52*
OC(Cn1c2ccccc2c2ccccc21)C[n+]1cccc2ccccc21 (configuration not stated) | -7.9* | i | i | i | i
Cc1cc(O)c2c(C)c(CC(=O)N3C[C@H]4C[C@@H](C3)c3cccc(=O)n3C4)c(=O)oc2c1 | i | -5.2* | i | i | i
COc1cc(/C=C/c2nc3ccccc3c(=O)n2-c2ccc(O)cc2)ccc1O | -8.2* | i | i | i | i
COc1ccc(OCC(=O)N2CCCC(N3CCN(c4ccccc4C)CC3)C2)cc1 (configuration not stated) | i | i | i | i | i
COc1ccc(-n2c(/C=C/c3ccc(O)c(O)c3)nc3ccccc3c2=O)cc1 | i | i | i | i | i
CC(C)(O)[C@H]1O[C@H]2CC[C@@]3(C)[C@@](O)(CC[C@H]4Cc5c([nH]c6ccccc56)[C@@]43C)C2=CC1=O | i | -4.6* | i | i | i
CCOc1ccccc1N=C1SCCCN1C | i | i | i | i | i
CCOP(=O)(OCC)C(Cc1ccccc1)NC(C)=O (configuration not stated) | i | i | i | i | i
O=c1[nH]c(=O)n(C2CCCCC2)c(O)c1/C=C/C=Nc1ccccc1 | i | -5* | i | i | i
CCN(CC)S(=O)(=O)c1ccc(NN=C(C#N)C#N)cc1 | i | -7.4* | i | i | i
COc1ccc(NC(=O)N2C[C@@H]3C[C@@H](C2)c2cccc(=O)n2C3)c(OC)c1 | i | i | i | i | i
Cn1c(O)c(C=NC2CCCCCC2)c(=O)[nH]c1=S | i | -6.4* | i | i | i
CN1C[C@H](CO)C=C2c3cccc4[nH]cc(c34)C[C@H]21 | i | i | i | i | 36*
COP(=O)(OC)C(NC(=O)C(C)(C)C)=C(Cl)Cl | i | -5.8* | i | i | i
CC(C)(C)n1c(O)c(C=Nc2ccc3c(c2)CCC3)c(=O)[nH]c1=O | -7.1* | i | i | i | i
SMILES | RGS4 pot | MrgX1 antag | RGS4 block | MrgX1 PAM | MrgX1 agonist
CCN1CCN(CC(c2ccccc2)c2ccccc2)CC1 | -7* | i | i | i | i
CCN1C(=O)NC(=O)/C(=C\c2cn(CC(=O)N3CCCC3)c3ccccc23)C1=O | i | i | i | i | i
Brc1ccc(C2N3CCCN23)cc1 (configuration not stated) | i | i | i | i | i
CCOC(C(=O)OCCCN(CC)CC)(c1ccccc1)c1ccccc1 | i | i | i | i | i
O=[N+]([O-])c1ccc(N2CCCC2)c2ccncc12 | i | -5.1* | i | i | i
Cc1cc([N+](=O)[O-])c2ccccc2[n+]1[O-] | i | i | i | i | i
O=[N+]([O-])c1ccccc1-c1cc(-c2ccccc2)cc(-c2ccccc2)[n+]1Cc1ccccc1Cl | -10* | -7* | i | i | i
COC(=O)C1=C(c2cccc(OC)c2OC)C[C@@H]2CC[C@H]1N2C(=O)NCc1ccco1 | i | i | i | i | i
CCOc1cc2c(cc1OCC)-n1cccc1C(c1cc(OC)ccc1F)NC2 (configuration not stated) | i | i | i | i | i
C=CCn1c(O)c(/C=N/N2CCCCC2c2cccnc2)c(=O)[nH]c1=S (configuration not stated) | i | i | i | i | i
Cn1c(O)c(C=NC2CCN(Cc3ccccc3)CC2)c(=O)[nH]c1=O | i | i | i | i | i
COC(=O)C(Cc1ccc(N(CCCl)CCCl)cc1)N=Cc1ccccc1O (configuration not stated) | -7.1* | i | i | i | i
Cc1cccc(CN2CCCC(C(=O)c3ccc4c(c3)OCO4)C2)n1 (configuration not stated) | i | i | i | i | i
COc1cccc(C(=O)C2CCCN(C3CCOCC3)C2)c1 (configuration not stated) | i | i | i | i | i
OC(c1ccccc1)(c1ccccc1)C1CN2CCC1CC2 (configuration not stated) | -7.5* | i | i | i | i
Cc1cccc(-n2c(/C=C/c3ccccn3)nc3ccccc3c2=O)c1 | i | i | i | i | i
O=c1c2ccccc2[se]n1-c1ccccc1 | i | i | i | i | 40*
O=[N+]([O-])/C=C1/NCCN1Cc1ccc(Cl)nc1 | i | i | i | i | i
CN1CCN2c3ccc(N)cc3CC3(C(=O)NC(=O)NC3=O)C2C1 (configuration not stated) | i | . | i | . | .
CCCC[N+]12CCC(CC1)C(=C(c1ccccc1)c1ccccc1)C2 | -8.6* | i | i | i | i
